ChEMBL document CHEMBL4706650, “Discovery of a Novel and Brain-Penetrant O-GlcNAcase Inhibitor via Virtual Screening, Structure-Based Analysis, and Rational Lead Optimization” (J Med Chem, 2021)
Values belong to the compound of their own block, whether it stands above or below them. The source made the active and inactive calls. No cut-off for these calls is given here.

Experiments:
[1] = molecular target: T1, Protein O-GlcNAcase (Homo sapiens, UniProt O60502); assay: Inhibition of full-length human OGA expressed in Expi293 (HEK293) cells using 4-methylumbelliferyl-N-acetyl-beta-D-glucosaminide dihydrate as fluorogenic substrate preincubated with enzyme followed by substrate addition and measured every 5 mins for 60 mins by fluorescence based analysis
T1 sequence (O60502 whole entry): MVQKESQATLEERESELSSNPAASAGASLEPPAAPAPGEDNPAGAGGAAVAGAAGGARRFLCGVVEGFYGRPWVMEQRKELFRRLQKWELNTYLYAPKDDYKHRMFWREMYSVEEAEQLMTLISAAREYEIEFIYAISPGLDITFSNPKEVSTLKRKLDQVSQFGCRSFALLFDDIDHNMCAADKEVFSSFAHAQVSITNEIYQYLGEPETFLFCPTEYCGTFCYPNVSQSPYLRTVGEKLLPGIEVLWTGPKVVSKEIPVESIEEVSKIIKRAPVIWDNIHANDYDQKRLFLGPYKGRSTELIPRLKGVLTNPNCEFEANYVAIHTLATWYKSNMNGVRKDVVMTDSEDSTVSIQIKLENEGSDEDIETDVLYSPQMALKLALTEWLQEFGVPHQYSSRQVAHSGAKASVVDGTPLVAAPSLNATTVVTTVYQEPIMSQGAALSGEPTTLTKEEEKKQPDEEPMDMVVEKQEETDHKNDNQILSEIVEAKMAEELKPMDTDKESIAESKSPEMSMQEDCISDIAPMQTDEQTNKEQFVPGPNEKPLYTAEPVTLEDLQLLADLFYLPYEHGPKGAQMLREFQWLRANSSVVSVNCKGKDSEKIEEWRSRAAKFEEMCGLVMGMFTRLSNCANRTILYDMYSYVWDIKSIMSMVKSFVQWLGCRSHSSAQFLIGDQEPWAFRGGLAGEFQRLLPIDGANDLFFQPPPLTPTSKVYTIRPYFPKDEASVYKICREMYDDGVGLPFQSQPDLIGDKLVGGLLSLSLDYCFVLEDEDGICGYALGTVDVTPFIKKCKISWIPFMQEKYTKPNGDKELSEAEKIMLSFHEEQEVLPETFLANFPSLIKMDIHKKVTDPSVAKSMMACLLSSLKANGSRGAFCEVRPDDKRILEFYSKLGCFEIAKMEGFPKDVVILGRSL
Method in brief: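 Human OGA, FLAG-tagged full length from transfected Expi293 cells, purified by anti-FLAG agarose and gel filtration, 1 nM. Buffer 50 mM NaH2PO4, 100 mM NaCl, 0.01% BSA, 0.01% Tween 20, 1 mM DTT, pH 7.4; 2 mM substrate added to start after compound, RT. Ex 355/em 460 nm; 0% control enzyme+DMSO, 100% no enzyme; IC50 by variable-slope sigmoidal fit.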

[2] = molecular target: T2, Protein O-GlcNAcase (Homo sapiens) (UniProt O60502); assay: Competitive inhibition of full-length human OGA expressed in Expi293 (HEK293) cells assessed as increase in Km of substrate using varying concentrations of 4-methylumbelliferyl-N-acetyl-beta-D-glucosaminide dihydrate as fluorogenic substrate at 0.48 to 60 nM measured for 60 mins by fluorescence based analysis; settings: dose 0.48-60 nM
T2 sequence (whole entry): T1 sequence (O60502 whole entry)
Method in brief: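 Full-length human OGA (FLAG-purified, gel filtration) at 1 nM final, in 50 mM NaH2PO4, 100 mM NaCl, 0.01% BSA, 0.01% Tween 20, 1 mM DTT, pH 7.4. Substrate serially diluted 2-fold from 2 mM at several inhibitor levels. Fluorescence read over 60 min (ex 355/em 460 nm); Vmax and Km from Michaelis–Menten nonlinear fit.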

[3] = molecular target: T2, Protein O-GlcNAcase (Homo sapiens); assay: Inhibition of full-length human OGA expressed in Expi293 (HEK293) cells using 4-methylumbelliferyl-N-acetyl-beta-D-glucosaminide dihydrate as fluorogenic substrate at 10 uM preincubated with enzyme followed by substrate addition and measured every 5 mins for 60 mins by fluorescence based analysis
[4] = species on record: Homo sapiens; assay: Inhibition of human placental beta-hexosaminidase using 4-methylumbelliferyl-N-acetyl-beta-D-glucosaminide dihydrate as fluorogenic substrate at 10 uM preincubated with enzyme followed by substrate addition and measured every 5 mins for 60 mins by fluorescence based analysis; assay type: tissue-based; settings: Placenta
[5] = molecular target: T1, Protein O-GlcNAcase; assay: Inhibition of OGA in human SH-SY5Y cells assessed as increase in O-GIcNAcylated protein levels incubated for 48 hrs by in-cell Western assay; assay type: cell-based
Method in brief: (§1)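 SH-SY5Y cells seeded ~1.8 × 10⁴/well on poly-D-lysine, compound for 48 h at 37 °C. Methanol fixation, 0.1% Triton X-100 permeabilization, blocking, then Alexa Fluor 700-labelled anti-O-GlcNAc RL2 (1:500, 60 min RT). Infrared imaging of integrated fluorescence, normalized to DMSO (100%) and medium (0%); EC50 as curve inflection point, Emax as maximal % increase.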

[6] = Inhibition of human placental beta-hexosaminidase using 4-methylumbelliferyl-N-acetyl-beta-D-glucosaminide dihydrate as fluorogenic substrate preincubated with enzyme followed by substrate addition and measured every 5 mins for 60 mins by fluorescence based analysis; assay type: tissue-based, Placenta
Method in brief: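 Placental β-hexosaminidase at 10 μunits/mL in 50 mM NaH2PO4, 100 mM NaCl, 0.01% BSA, 0.01% Tween 20, 1 mM DTT, pH 7.4. Compound added before 2 mM substrate, room temperature. Fluorescence ex 355/em 460 nm; inhibition versus enzyme+DMSO (0%) and no-enzyme (100%) wells; IC50 from variable-slope sigmoidal regression.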

[7] = Drug level in C57BL/6J mouse brain at 30 mg/kg, po after 0.5 hrs by LC/MS-MS analysis; assay type: ADME, organism-based; settings: read-out: Drug uptake
Method in brief: (§2)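 Suspension in 0.5% (w/v) methylcellulose dosed orally at 30 mg/kg to C57Bl/6J mice (n = 3). Blood and brain taken at 0.5 and 1 h; plasma by centrifugation, brain homogenized in saline. Acetonitrile deproteinization with internal standard, supernatant diluted in 0.2% formic acid/10 mM ammonium formate (pH 3), LC/MS/MS quantitation.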

[8] = Drug level in C57BL/6J mouse plasma at 30 mg/kg, po after 0.5 hrs by LC/MS-MS analysis; assay type: ADME, organism-based; method in brief: as §2
[9] = Unbound brain-to-plasma concentration ratio in C57BL/6J mouse at 30 mg/kg, po after 1 hrs by equilibrium dialysis; assay type: ADME, organism-based; settings: read-out: K(p,uu,brain)
Method in brief: (§3)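 Oral dose of 30 mg/kg in 0.5% methylcellulose to C57Bl/6J mice (n = 3); plasma and brain levels at 0.5 and 1 h by LC/MS/MS. Unbound fractions in plasma and brain by equilibrium dialysis; Kp,uu = (fu,brain × Cbrain)/(fu,plasma × Cplasma).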

[10] = Unbound drug level in C57BL/6J mouse plasma at 30 mg/kg, po by equilibrium dialysis method; assay type: ADME, organism-based
Method in brief: (§4)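 Unbound fraction in mouse plasma and brain determined by equilibrium dialysis, with the fractions used to correct total plasma and brain levels after a 30 mg/kg oral dose in 0.5% methylcellulose.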

[11] = molecular target: T2, Protein O-GlcNAcase (Homo sapiens); assay: Inhibition of OGA in human SH-SY5Y cells assessed as increase in O-GIcNAcylated protein levels incubated for 48 hrs by in-cell Western assay relative to control; assay type: cell-based; method in brief: as §1
[12] = Drug level in C57BL/6J mouse brain at 30 mg/kg, po after 1 hrs by LC/MS-MS analysis; assay type: ADME, organism-based; settings: read-out: Drug uptake; method in brief: as §2
[13] = Drug level in C57BL/6J mouse plasma at 30 mg/kg, po after 1 hrs by LC/MS-MS analysis; assay type: ADME, organism-based; method in brief: as §2
[14] = Unbound brain-to-plasma concentration ratio in C57BL/6J mouse at 30 mg/kg, po after 0.5 hrs by equilibrium dialysis; assay type: ADME, organism-based; settings: read-out: K(p,uu,brain); method in brief: as §3
[15] = Unbound drug level in C57BL/6J mouse brain at 30 mg/kg, po by equilibrium dialysis method; assay type: ADME, organism-based; method in brief: as §4

SMILES: COC1CCN(c2ccnc(NCCc3ccccc3)n2)CC1
IC50 [1]: 970 nM

SMILES: CC1CCN(c2ccnc(NCCc3ccccc3)n2)CC1
IC50 [1]: 24 nM | inhibition [2]: Active

SMILES: CC1CCN(c2ccnc(NCCc3cccnc3)n2)CC1
IC50 [1]: 31 nM

SMILES: c1ccc(CCNc2nccc(N3CCOCC3)n2)cc1
IC50 [1]: 4700 nM

SMILES: CC1CCN(c2ccnc(NCCc3ccccn3)n2)CC1
IC50 [1]: 360 nM

SMILES: CC1CCN(c2ccnc(NCc3cn(C)cn3)n2)CC1 [TP-040]
EC50 [5]: 450 nM | IC50 [6]: > 10000 nM | IC50 [1]: 46 nM | concentration at 0.5 h [7]: 2700 ng/g | concentration at 0.5 h [8]: 2800 ng/mL | Kp uu at 1 h [9]: 0.36 | fraction unbound [10]: 0.53 | Emax [11]: 143% | concentration at 1 h [12]: 2600 ng/g | concentration at 1 h [13]: 1900 ng/mL | Kp uu at 0.5 h [14]: 0.25 | fraction unbound [15]: 0.14

Further lines, results first:

IC50 [1]: > 10000 nM
SMILES: OC1CCN(c2ccnc(NCCc3ccccc3)n2)CC1

IC50 [1]: 18 nM
SMILES: CC1CCN(c2ccnc(NCc3cccnc3)n2)CC1

inhibition [3]: > 50% | IC50 [1]: 41 nM | inhibition [4]: inactive
SMILES: CC1CCN(c2ccnc(NC(C)CN3CCN(C)CC3)n2)CC1 (centres undefined)

IC50 [1]: > 10000 nM
SMILES: CN1CCN(c2ccnc(NCCc3ccccc3)n2)CC1 [TP-040n]
